ChEMBL document CHEMBL3994613, “Diaryltriazenes as antibacterial agents against methicillin resistant Staphylococcus aureus (MRSA) and Mycobacterium smegmatis” (Eur J Med Chem, 2017)
Converted amounts (≈) assume the structure as drawn.

Experiments:
Staphylococcus aureus [1] = assay: Antibacterial activity against methicillin-resistant Staphylococcus aureus USA300 by broth microdilution method
Staphylococcus aureus [2] = assay: Antibacterial activity against methicillin-resistant Staphylococcus aureus USA300 after 18 to 20 hrs by microdilution method; assay type: functional
Summary of the method: (§1)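 EUCAST broth microdilution in LB broth. Inoculum prepared by direct colony suspension from 20–24 h LB agar (E. coli DH10β) or 5% sheep blood BHI agar (MRSA USA300) growth. Final inoculum 2×10^4 CFU/mL, 18–20 h aerobic at 37 °C, growth read on a plate reader, at least duplicate.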

Saccharomyces cerevisiae = assay: Antibacterial activity against Saccharomyces cerevisiae after 18 to 20 hrs by microdilution method
Summary of the method: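 Microdilution in YEP broth against wild-type yeast grown on YEP agar. Final inoculum 1×10^5 CFU/mL. Read after 18–20 h aerobic incubation at 30 °C on plate reader, at least one duplicate.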

[3] = tested on: Mycolicibacterium smegmatis; assay: Antimycobacterial activity against Mycobacterium smegmatis MC2 155 after 94 to 98 hrs by microdilution method; assay type: functional; details: str. MC2 155
Summary of the method: (§2)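 Microdilution in TSB broth. Inoculum from colonies grown 96 h on TSA, final 1×10^5 CFU/mL, aerobic 94–98 h at 37 °C, growth read on a plate reader, at least duplicate.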

Escherichia coli [4] = assay: Bactericidal activity against Escherichia coli DH10beta harboring pHuLUC3 after 18 to 20 hrs by microdilution method; assay type: functional; summary of the method: as §1
Escherichia coli [5] = assay: Antibacterial activity against Escherichia coli DH10beta harboring pHuLUC3 after 18 to 20 hrs by microdilution method; assay type: functional; summary of the method: as §1
[6] = tested on: Mycolicibacterium smegmatis; assay: Bactericidal activity against Mycobacterium smegmatis MC2 155 after 96 hrs by microdilution method; assay type: functional; details: str. MC2 155, 96 h; summary of the method: as §2
Staphylococcus aureus [7] = assay: Bactericidal activity against methicillin-resistant Staphylococcus aureus USA300 after 18 to 20 hrs by microdilution method; assay type: functional; summary of the method: as §1

Row | Structure (SMILES) | MIC (Staphylococcus aureus [1]) | MIC (Staphylococcus aureus [2]) | MIC (Saccharomyces cerevisiae) | MIC [3] | MBC (Escherichia coli [4]) | MIC (Escherichia coli [5]) | MBC [6] | MBC (Staphylococcus aureus [7])
1 | CC(=O)NC[C@H]1CN(c2ccc(N3CCOCC3)c(F)c2)C(=O)O1 [LINEZOLID] | 2 to 4 µg/mL (≈ 5.93 to 11.9 µM) |  |  |  |  |  |  | 
2 | O=C(c1ccccc1C(F)(F)F)N(/N=N/c1ccc([N+](=O)[O-])cc1C(F)(F)F)c1ccc([N+](=O)[O-])cc1C(F)(F)F |  | > 128 µg/mL | > 128 µg/mL | > 128 µg/mL | 128 µg/mL (≈ 215 µM) | 128 µg/mL (≈ 215 µM) |  | 
3 | O=C(c1cccc(C(F)(F)F)c1)N(/N=N/c1ccc([N+](=O)[O-])cc1Br)c1ccc([N+](=O)[O-])cc1Br |  | 8 µg/mL (≈ 13 µM) | > 128 µg/mL | 128 µg/mL (≈ 207 µM) | 64 µg/mL (≈ 104 µM) | 32 µg/mL (≈ 51.9 µM) | > 128 µg/mL | 8 µg/mL (≈ 13 µM)
4 | O=C(CCl)N(/N=N/c1ccc(Cl)cc1C(F)(F)F)c1ccc(Cl)cc1C(F)(F)F |  | > 128 µg/mL | > 128 µg/mL |  |  |  |  | > 128 µg/mL
5 | Ic1ccccc1/N=N/Nc1ccccc1I |  | > 128 µg/mL | > 128 µg/mL | > 128 µg/mL |  | > 128 µg/mL |  | 
6 | NC[C@H]1O[C@H](O[C@H]2[C@H](O)[C@@H](O[C@H]3O[C@H](CO)[C@@H](O)[C@H](N)[C@H]3O)[C@H](N)C[C@@H]2N)[C@H](N)C[C@@H]1O [TOBRAMYCIN] | 0.5 to 2 µg/mL (≈ 1.07 to 4.28 µM) |  |  |  |  |  |  | 
7 | O=C(CCl)N(/N=N/c1ccc(C(F)(F)F)cc1C(F)(F)F)c1ccc(C(F)(F)F)cc1C(F)(F)F |  | > 128 µg/mL | > 128 µg/mL |  |  |  |  | > 128 µg/mL
8 | O=C(c1ccncc1)N(/N=N/c1ccc([N+](=O)[O-])cc1)c1ccc([N+](=O)[O-])cc1 |  | 128 µg/mL (≈ 326 µM) | > 128 µg/mL | > 128 µg/mL | 32 µg/mL (≈ 81.6 µM) | 16 µg/mL (≈ 40.8 µM) |  | 128 µg/mL (≈ 326 µM)
9 | O=C(c1cccnc1)N(/N=N/c1ccc([N+](=O)[O-])cc1)c1ccc([N+](=O)[O-])cc1 |  | 64 µg/mL (≈ 163 µM) | > 128 µg/mL | > 128 µg/mL | 16 µg/mL (≈ 40.8 µM) | 8 µg/mL (≈ 20.4 µM) |  | 128 µg/mL (≈ 326 µM)
10 | O=C(c1cccc(C(F)(F)F)c1)N(/N=N/c1ccc([N+](=O)[O-])cc1Cl)c1ccc([N+](=O)[O-])cc1Cl |  | 8 µg/mL (≈ 15.1 µM) | > 128 µg/mL | 32 µg/mL (≈ 60.6 µM) | 64 µg/mL (≈ 121 µM) | 32 µg/mL (≈ 60.6 µM) | > 128 µg/mL | 8 µg/mL (≈ 15.1 µM)
11 | COC(=O)N(/N=N/c1ccc([N+](=O)[O-])cc1Cl)c1ccc([N+](=O)[O-])cc1Cl |  | 32 µg/mL (≈ 77.3 µM) | > 128 µg/mL | 128 µg/mL (≈ 309 µM) | 128 µg/mL (≈ 309 µM) | 64 µg/mL (≈ 155 µM) | > 128 µg/mL | 32 µg/mL (≈ 77.3 µM)
12 | FC(F)(F)c1ccc(/N=N/Nc2ccc(C(F)(F)F)cc2C(F)(F)F)c(C(F)(F)F)c1 |  | > 128 µg/mL | > 128 µg/mL |  |  |  |  | 
13 | O=C(c1ccc(F)cc1)N(/N=N/c1ccc([N+](=O)[O-])cc1Br)c1ccc([N+](=O)[O-])cc1Br |  | > 128 µg/mL | > 128 µg/mL | > 128 µg/mL | 64 µg/mL (≈ 113 µM) | 64 µg/mL (≈ 113 µM) |  | 
14 | C[C@H]1COc2c(N3CCN(C)CC3)c(F)cc3c(=O)c(C(=O)O)cn1c23.C[C@H]1COc2c(N3CCN(C)CC3)c(F)cc3c(=O)c(C(=O)O)cn1c23.O [LEVOFLOXACIN] | 0.25 to 32 µg/mL |  |  |  |  |  |  | 
15 | COc1c(N2CCNC(C)C2)c(F)cc2c(=O)c(C(=O)O)cn(C3CC3)c12 (centres undefined) [GATIFLOXACIN] | 0.5 to 4 µg/mL (≈ 1.33 to 10.7 µM) |  |  |  |  |  |  | 
16 | O=C(c1ccncc1)N(/N=N/c1ccc([N+](=O)[O-])cc1Cl)c1ccc([N+](=O)[O-])cc1Cl |  | 16 µg/mL (≈ 34.7 µM) | > 128 µg/mL | 128 µg/mL (≈ 278 µM) | 16 µg/mL (≈ 34.7 µM) | 16 µg/mL (≈ 34.7 µM) | > 128 µg/mL | 16 µg/mL (≈ 34.7 µM)
17 | O=C(c1cccnc1)N(/N=N/c1ccc([N+](=O)[O-])cc1Cl)c1ccc([N+](=O)[O-])cc1Cl |  | 32 µg/mL (≈ 69.4 µM) | > 128 µg/mL | 64 µg/mL (≈ 139 µM) | 32 µg/mL (≈ 69.4 µM) | 32 µg/mL (≈ 69.4 µM) | 128 µg/mL (≈ 278 µM) | 32 µg/mL (≈ 69.4 µM)
18 | NC[C@H]1O[C@H](O[C@H]2[C@H](O)[C@@H](O[C@H]3O[C@H](CO)[C@@H](O)[C@H](N)[C@H]3O)[C@H](N)C[C@@H]2N)[C@H](O)[C@@H](O)[C@@H]1O [KANAMYCIN] | > 64 µg/mL |  |  |  |  |  |  | 
19 | CCC[C@@H]1C[C@@H](C(=O)N[C@@H]([C@H]2O[C@H](SC)[C@H](O)[C@@H](O)[C@H]2O)[C@H](C)Cl)N(C)C1 [CLINDAMYCIN] | 0.125 to 64 µg/mL (≈ 0.294 to 151 µM) |  |  |  |  |  |  | 
20 | Fc1ccc(/N=N/Nc2ccc(F)cc2C(F)(F)F)c(C(F)(F)F)c1 |  | > 128 µg/mL | > 128 µg/mL | > 128 µg/mL |  | > 128 µg/mL |  | 
